Results as given in ChEMBL document CHEMBL2417423, “Synthesis and antifungal activities of miltefosine analogs” (Bioorg Med Chem Lett, 2013).
Converted amounts (≈) assume the structure as drawn. The source made the active and inactive calls. The rule behind the calls is not given here.

How the values were obtained:
[1] = system: Aspergillus fumigatus; test: Antifungal activity against Aspergillus fumigatus ATCC 90906 at 20 ug/ml after 48 hrs by spectrophotometry; assay type: functional, organism-based
[2] = system: Cryptococcus neoformans; test: Antifungal activity against Cryptococcus neoformans ATCC 90113 at 20 ug/ml after 72 hrs by spectrophotometry; assay type: functional, organism-based
[3] = system: Vero; test: Cytotoxicity against african green monkey Vero cells after 48 hrs by neutral red; assay type: cell-based; settings: Chlorocebus sabaeus
[4] = system: Candida albicans; test: Antifungal activity against Candida albicans ATCC 90028 at 20 ug/ml after 48 hrs by spectrophotometry; assay type: functional, organism-based
[5] = system: Pichia kudriavzevii; test: Antifungal activity against Candida krusei ATCC 6258 at 20 ug/ml after 48 hrs; assay type: functional, organism-based
[6] = Cytotoxicity against pig LLC-PK11 cells after 48 hrs by neutral red; assay type: cell-based; settings: Sus scrofa, LLC-PK11, 48 h
[7] = system: Cryptococcus neoformans; test: Antifungal activity against Cryptococcus neoformans ATCC 90113 at 20 ug/ml after 72 hrs; assay type: functional, organism-based
[8] = system: Aspergillus fumigatus; test: Antifungal activity against Aspergillus fumigatus ATCC 90906 at 20 ug/ml after 48 hrs; assay type: functional, organism-based
[9] = system: HepG2; test: Cytotoxicity against human HepG2 cells after 48 hrs by neutral red; assay type: cell-based; settings: HepG2, 48 h
[10] = system: Nakaseomyces glabratus; test: Antifungal activity against Candida glabrata ATCC 90030 after 48 hrs by spectrophotometry; assay type: functional; settings: ATCC 90030, 48 h
Procedure, shortened: (§1)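 MIC is the lowest concentration with no detectable growth. MFC: 5 μL from each clear well moved to agar at 35°C, 48 h for Candida spp. and A. fumigatus, 72 h for C. neoformans; lowest concentration that kills. Values are means of three independent experiments (two for one analog).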

[11] = system: Pichia kudriavzevii; test: Antifungal activity against Candida krusei ATCC 6258 at 20 ug/ml after 48 hrs by spectrophotometry; assay type: functional, organism-based
[12] = system: Candida albicans; test: Antifungal activity against Candida albicans ATCC 90028 at 20 ug/ml after 48 hrs; assay type: functional, organism-based
[13] = system: Nakaseomyces glabratus; test: Antifungal activity against Candida glabrata ATCC 90030 after 48 hrs; assay type: functional; settings: ATCC 90030, 48 h; procedure, shortened: as §1
[14] = system: Aspergillus fumigatus; test: Antifungal activity against Aspergillus fumigatus ATCC 90906 after 48 hrs by spectrophotometry; assay type: functional; settings: ATCC 90906, 48 h; procedure, shortened: as §1
[15] = system: Candida albicans; test: Antifungal activity against Candida albicans ATCC 90028 after 48 hrs by spectrophotometry; assay type: functional; settings: ATCC 90028, 48 h; procedure, shortened: as §1
[16] = system: Pichia kudriavzevii; test: Antifungal activity against Candida krusei ATCC 6258 after 48 hrs; assay type: functional; settings: ATCC 6258, 48 h; procedure, shortened: as §1
[17] = system: Candida albicans; test: Antifungal activity against Candida albicans ATCC 90028 after 48 hrs; assay type: functional; settings: ATCC 90028, 48 h; procedure, shortened: as §1
[18] = system: Cryptococcus neoformans; test: Antifungal activity against Cryptococcus neoformans ATCC 90113 after 72 hrs; assay type: functional; settings: ATCC 90113, 72 h; procedure, shortened: as §1
[19] = system: Pichia kudriavzevii; test: Antifungal activity against Candida krusei ATCC 6258 after 48 hrs by spectrophotometry; assay type: functional; settings: ATCC 6258, 48 h; procedure, shortened: as §1
[20] = system: Cryptococcus neoformans; test: Antifungal activity against Cryptococcus neoformans ATCC 90113 after 72 hrs by spectrophotometry; assay type: functional; settings: ATCC 90113, 72 h; procedure, shortened: as §1
[21] = system: Aspergillus fumigatus; test: Antifungal activity against Aspergillus fumigatus ATCC 90906 after 48 hrs; assay type: functional; settings: ATCC 90906, 48 h; procedure, shortened: as §1
[22] = system: Candida albicans; test: Antifungal activity against Candida albicans SC5314 infected in CD-1 mouse assessed as host survival at 5 mg/kg, ip administered 4, 24, 48, 72, and 96 hrs post inoculation measured up to 8 days relative to control; assay type: functional, organism-based; design: dose 5 mg/kg
[23] = system: Leishmania donovani; test: Antileishmanial activity against Leishmania donovani in ip dosed mouse model of leishamniasis; assay type: functional
[24] = system: Candida albicans; test: Antifungal activity against Candida albicans SC5314 infected in CD-1 mouse assessed as host survival at 1 mg/kg, ip administered 4, 24, 48, 72, and 96 hrs post inoculation measured up to […] relative to control; assay type: functional, organism-based; design: dose 1 mg/kg
[25] = system: Candida albicans; test: Antifungal activity against Candida albicans SC5314 infected in CD-1 mouse assessed as host survival at 5 mg/kg, po administered 4, 24, 48, 72, and 96 hrs post inoculation measured up to 12 days relative to control; assay type: functional, organism-based; design: dose 5 mg/kg
Procedure, shortened: (§2)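 Male CD1 mice, 6-7 weeks old, five per group, infected by tail-vein injection of 1 × 10^6 C. albicans SC5314 cells. Dosed intraperitoneally or orally at 4, 24, 48, 72 and 96 h post inoculation; PBS-treated controls. Survival followed for 12 days and compared by Log-rank test.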

[26] = system: Candida albicans; test: Antifungal activity against Candida albicans SC5314 infected in CD-1 mouse assessed as host survival at 25 mg/kg, po administered 4, 24, 48, 72, and 96 hrs post inoculation measured up to 12 days relative to control; assay type: functional, organism-based; design: dose 25 mg/kg; procedure, shortened: as §2

Compound | MIC [10] [µg/mL] | MIC [14] [µg/mL] | MIC [15] [µg/mL] | MIC [19] [µg/mL] | MIC [20] [µg/mL] | Activity [2] | IC50 [3] [µg/mL] | Activity [4] | Activity [5] | IC50 [6] [µg/mL] | Activity [7] | IC50 [9] [µg/mL] | Activity [11] | Activity [12] | MFC [13] [µg/mL] | MFC [16] [µg/mL] | MFC [17] [µg/mL] | MFC [18] [µg/mL] | MFC [21] [µg/mL] | further results
CCCCCCCCCCCCCCOP(=O)([O-])OCC[N+](C)(C)Cc1ccccc1 | 8.3 (≈ 18.2 µM) | 10 (≈ 21.9 µM) | 6.7 (≈ 14.7 µM) | 10 (≈ 21.9 µM) | 3.3 (≈ 7.24 µM) | – | > 25 | – | – | 10.8 (≈ 23.7 µM) | – | > 25 | – | – | 8.3 (≈ 18.2 µM) | 10 (≈ 21.9 µM) | 8.3 (≈ 18.2 µM) | 3.3 (≈ 7.24 µM) | – | –
C[C@@H]1[C@H](O)[C@@H](C)/C=C/C=C/C=C/C=C/C=C/C=C/C=C/[C@H](O[C@@H]2O[C@H](C)[C@@H](O)[C@H](N)[C@@H]2O)C[C@@H]2O[C@](O)(C[C@@H](O)C[C@@H](O)[C@H](O)CC[C@@H](O)C[C@@H](O)CC(=O)O[C@H]1C)C[C@H](O)[C@H]2C(=O)O [AMPHOTERICIN B] | 1.3 (≈ 1.41 µM) | 2.5 (≈ 2.71 µM) | 0.9 (≈ 0.974 µM) | 1.7 (≈ 1.84 µM) | – | – | – | – | – | – | – | – | – | – | 1.5 (≈ 1.62 µM) | 1.7 (≈ 1.84 µM) | 1 (≈ 1.08 µM) | – | 5 (≈ 5.41 µM) | –
CCCCCCCCCCCCCCCCCCOP(=O)([O-])OCC[N+](C)(C)Cc1ccccc1 | 4.2 (≈ 8.21 µM) | – | – | – | – | inactive | > 25 | inactive | inactive | 4.7 (≈ 9.18 µM) | inactive | 13 (≈ 25.4 µM) | inactive | inactive | 4.2 (≈ 8.21 µM) | – | – | – | – | Activity [1]: inactive; Activity [8]: inactive
COc1cccc2c1C(=O)c1c(O)c3c(c(O)c1C2=O)C[C@@](O)(C(=O)CO)C[C@@H]3O[C@H]1C[C@H](N)[C@H](O)[C@H](C)O1 [DOXORUBICIN] | – | – | – | – | – | – | > 5 | – | – | 0.7 (≈ 1.29 µM) | – | 0.9 (≈ 1.66 µM) | – | – | – | – | – | – | – | –
CCCCCCCCCCCCCCCCOP(=O)([O-])OCC[N+](C)(C)Cc1ccc([N+](=O)[O-])cc1 | 2.5 (≈ 4.73 µM) | 2.5 (≈ 4.73 µM) | 2.5 (≈ 4.73 µM) | 2.5 (≈ 4.73 µM) | 2.5 (≈ 4.73 µM) | – | > 25 | – | – | 1.6 (≈ 3.03 µM) | – | 11.5 (≈ 21.8 µM) | – | – | 2.5 (≈ 4.73 µM) | 3.3 (≈ 6.24 µM) | 2.5 (≈ 4.73 µM) | 2.5 (≈ 4.73 µM) | 7.5 (≈ 14.2 µM) | –
CCCCCCCCCCCCCCCCOP(=O)([O-])OCC[N+](C)(C)Cc1ccc(OC)cc1 | 2.5 (≈ 4.87 µM) | 2.5 (≈ 4.87 µM) | 4.2 (≈ 8.18 µM) | 2 (≈ 3.89 µM) | 4.2 (≈ 8.18 µM) | – | > 25 | – | – | 1.9 (≈ 3.7 µM) | – | 12.9 (≈ 25.1 µM) | – | – | 3.3 (≈ 6.42 µM) | 3.3 (≈ 6.42 µM) | 4.2 (≈ 8.18 µM) | 4.2 (≈ 8.18 µM) | 7.5 (≈ 14.6 µM) | –

The next lines start with results.

MIC [10] [µg/mL] | MIC [14] [µg/mL] | MIC [15] [µg/mL] | MIC [19] [µg/mL] | MIC [20] [µg/mL] | Compound | Activity [2] | IC50 [3] [µg/mL] | Activity [4] | Activity [5] | IC50 [6] [µg/mL] | Activity [7] | IC50 [9] [µg/mL] | Activity [11] | Activity [12] | MFC [13] [µg/mL] | MFC [16] [µg/mL] | MFC [17] [µg/mL] | MFC [18] [µg/mL] | MFC [21] [µg/mL] | further results
16.6 (≈ 38.3 µM) | – | – | – | – | C=CC[N+](C)(C)CCOP(=O)([O-])OCCCCCCCCCCCCCCCC | inactive | > 25 | inactive | inactive | 4.1 (≈ 9.46 µM) | inactive | 13.2 (≈ 30.4 µM) | inactive | inactive | 16.6 (≈ 38.3 µM) | – | – | – | – | Activity [1]: inactive; Activity [8]: inactive
3.3 (≈ 8.1 µM) | 2.9 (≈ 7.12 µM) | 2.5 (≈ 6.13 µM) | 2.5 (≈ 6.13 µM) | 2.1 (≈ 5.15 µM) | CCCCCCCCCCCCCCCCOP(=O)([O-])OCC[N+](C)(C)C [MILTEFOSINE] | – | > 25 | – | – | 2.7 (≈ 6.62 µM) | – | > 25 | – | – | 4.2 (≈ 10.3 µM) | 3.3 (≈ 8.1 µM) | 2.5 (≈ 6.13 µM) | 2.1 (≈ 5.15 µM) | 9.2 (≈ 22.6 µM) | Activity [22]: inactive; ED50 [23]: 7.72 mg/kg
3.3 (≈ 6.82 µM) | 2.5 (≈ 5.17 µM) | 2.5 (≈ 5.17 µM) | 5 (≈ 10.3 µM) | 3.3 (≈ 6.82 µM) | CCCCCCCCCCCCCCCCOP(=O)([O-])OCC[N+](C)(C)Cc1ccccc1 | – | > 25 | – | – | 4.8 (≈ 9.92 µM) | – | > 25 | – | – | 3.3 (≈ 6.82 µM) | 15 (≈ 31 µM) | 2.5 (≈ 5.17 µM) | 3.3 (≈ 6.82 µM) | 2.5 (≈ 5.17 µM) | Activity [24]: inactive; Activity [22]: inactive; Activity [25]: inactive; Activity [26]: inactive
2.5 (≈ 4.9 µM) | 2.5 (≈ 4.9 µM) | – | 3.3 (≈ 6.47 µM) | – | CCCCCCCCCCCCCCCCOP(=O)([O-])OCC[N+](C)(C)C/C=C/c1ccccc1 | inactive | > 25 | inactive | – | 2.1 (≈ 4.12 µM) | inactive | 19.6 (≈ 38.5 µM) | – | inactive | 3.3 (≈ 6.47 µM) | 3.3 (≈ 6.47 µM) | – | – | 5 (≈ 9.81 µM) | –
10.8 (≈ 19.2 µM) | 20 (≈ 35.6 µM) | – | – | – | CCCCCCCCCCCCCCCCOP(=O)([O-])OCC[N+](C)(C)Cc1ccc(Br)cc1 | inactive | > 25 | inactive | inactive | 5.5 (≈ 9.78 µM) | inactive | 21.3 (≈ 37.9 µM) | inactive | inactive | 10.8 (≈ 19.2 µM) | – | – | – | 20 (≈ 35.6 µM) | –
11.2 (≈ 21.6 µM) | 12.5 (≈ 24.1 µM) | – | – | – | CCCCCCCCCCCCCCCCOP(=O)([O-])OCC[N+](C)(C)Cc1ccc(Cl)cc1 | inactive | > 25 | inactive | inactive | 3.2 (≈ 6.18 µM) | inactive | 21 (≈ 40.5 µM) | inactive | inactive | 11.2 (≈ 21.6 µM) | – | – | – | 12.5 (≈ 24.1 µM) | –
